Assay outcomes (PubChem BioAssay)
KLK7 zymogen act: proKLK7 (human) activation, primary screen | P49862 | purified proKLK7, EDANS-DABCYL substrate fluorescence; 100% is mature enzyme control, 0% vehicle | activation, % at 7 µM | hit rate 0.9% among 370,000 | AID 652039;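 active means activation above the mean of all tested compounds plus 3 SD, computed per campaign excluding outliers beyond control limits, cut at about 13% in these data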
NR2E3 ag-1: activates human NR2E3 receptor. inhibition of corepressor binding, % at 3.98 µM. AID 602229. Q9Y5X4. CHO-S Gal4-NCOR/VP16-NR2E3 two-hybrid, luciferase. hit rate 0.35% among 360,000;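 active means inhibition above the mean of all tested compounds plus 3 SD, cut at about 70% in these data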;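 further: 0% = DMSO with NR2E3 transfected cells and 100% = cells lacking NR2E3 construct; higher means lower luciferase signal from less NR2E3 corepressor binding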
Target sequence (Q9Y5X4 whole entry, looked up, the tested form may be a part): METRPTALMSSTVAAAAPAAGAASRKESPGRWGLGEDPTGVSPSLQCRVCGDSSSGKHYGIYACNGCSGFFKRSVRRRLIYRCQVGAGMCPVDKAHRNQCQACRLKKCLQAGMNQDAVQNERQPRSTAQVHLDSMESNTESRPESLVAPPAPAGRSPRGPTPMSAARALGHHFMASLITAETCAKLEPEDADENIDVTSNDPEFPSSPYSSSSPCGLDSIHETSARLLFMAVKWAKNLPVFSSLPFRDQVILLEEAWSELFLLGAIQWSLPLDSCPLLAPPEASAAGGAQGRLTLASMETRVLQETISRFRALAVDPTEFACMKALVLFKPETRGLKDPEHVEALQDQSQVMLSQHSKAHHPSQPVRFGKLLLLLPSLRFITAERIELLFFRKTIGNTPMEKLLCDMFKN
NR2E3 ag-2: NR2E3 (human) agonism | hit rate 0.12% among 320,000 | GST-NR2E3/biotin-RetCOR TR-FRET, 1536-well | inhibition of corepressor binding, % at 4.78 µM | Q9Y5X4 | AID 2300;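 active means percent inhibition above the cutoff of mean plus 3 SD of all tested compounds, set per screening campaign, cut at about 20% in these data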;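 further: 0% = DMSO wells and 100% = biotin wells as full block of FRET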
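Test system: GST-NR2E3 and biotin-RetCOR proteins | Quantity: 1.35 nM GST-tagged NR2E3 final | Medium: Tris pH 7.5 | Also added: 7 nM biotin-RetCOR | Dosing: Compound at 4.8 µM, single dose | Timing: 5 h at 4 °C | Detection: Time-resolved FRET | Read-out basis: Percent inhibition | Benchmarks: Biotin wells as high control, 0.6% DMSO wells as low control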
ADAM17 inh: inhibitors of human ADAM17 | AID 720648 | inhibition, % at 6.95 µM | hit rate 0.83% among 370,000 | recombinant ADAM17, EDANS/DABCYL FRET peptide cleavage | P78536;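 active means inhibition above the mean of compounds lying between control limits plus 3 SD, set per campaign, cut at about 8.5% in these data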;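 further: 0% = DMSO-only wells as the low control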
ADAM10 inh: ADAM10 inhibition, QFRET primary screen; inhibition, % at 7 µM; O14672; recombinant ADAM10, EDANS/DABCYL FRET peptide cleavage, 3 h; AID 720582; hit rate 0.62% among 370,000;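 active means inhibition above a per-campaign cutoff equal to the mean of compounds falling between control-based bounds plus 3 SD, cut at about 20% in these data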;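 further: 0% = DMSO wells while the 100% control is not disclosed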
JMJD2C inh: blocks human GASC-1 demethylase activity; Q9H3R0; GST-JMJD2C(1-420) H3K9me3 demethylation, DELFIA europium; inhibition, % at 2.35 µM; hit rate 0.069% among 330,000; AID 2099;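 active means more than half of a compound's replicate wells show inhibition beyond 50%, single wells judged on their own value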;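 further: signal counts dimethyl H3K9 product captured on neutravidin plate; 0% = median of DMSO wells and 100% = 0.3 times that DMSO median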
Target sequence (Q9H3R0 1-420 limits assumed): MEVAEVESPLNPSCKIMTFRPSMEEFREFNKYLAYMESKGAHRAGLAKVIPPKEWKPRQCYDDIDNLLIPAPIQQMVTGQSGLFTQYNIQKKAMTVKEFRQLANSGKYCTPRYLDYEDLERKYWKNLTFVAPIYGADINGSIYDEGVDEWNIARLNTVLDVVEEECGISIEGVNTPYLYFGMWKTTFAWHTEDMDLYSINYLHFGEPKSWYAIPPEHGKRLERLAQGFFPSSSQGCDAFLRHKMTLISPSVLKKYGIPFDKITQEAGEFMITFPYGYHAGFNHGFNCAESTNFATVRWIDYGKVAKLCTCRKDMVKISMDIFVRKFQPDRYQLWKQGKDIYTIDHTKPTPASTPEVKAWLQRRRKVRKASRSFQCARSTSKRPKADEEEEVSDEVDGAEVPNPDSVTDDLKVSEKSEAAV
ADAM10 confirm: human ADAM10 inhibition, confirmation; shares compounds with ADAM10 inh; hit rate 1% among 2,100; inhibition, % at 6.95 µM; AID 743208; ADAM10 QFRET peptide cleavage, EDANS fluorescence;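 active means inhibition above about 20% chosen separately for each screening run, limit read from the data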;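 further: 0% = DMSO wells and 100% = marimastat wells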
ADAM17 ctr: inhibits human ADAM17 in ADAM10 exosite counter-screen; shares compounds with ADAM10 inh; ADAM17 QFRET peptide cleavage, EDANS fluorescence; inhibition, % at 6.95 µM; hit rate 0.5% among 2,100; AID 743214;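 active means mean triplicate inhibition above the solvent-only control wells' mean plus 3 SD, cut at about 12% in these data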;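 further: 0% = DMSO wells and 100% = marimastat wells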
ADAM10 ctr: counter-screen for ADAM17 exosite inhibitors: inhibitors of human ADAM10 | recombinant ADAM10, EDANS/DABCYL FRET peptide cleavage, 3 h | shares compounds with ADAM17 inh | hit rate 47% among 2,900 | AID 743256 | inhibition, % at 6.95 µM;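 active means mean inhibition over the triplicate runs exceeds the activity threshold set in the earlier primary screen, cut at about 20% in these data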;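 further: 0% = DMSO wells and 100% = marimastat wells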
ADAM17 confirm: confirmation of inhibitors of human ADAM17. shares compounds with ADAM17 inh. recombinant ADAM17, EDANS/DABCYL QFRET peptide cleavage. inhibition, % at 6.95 µM. hit rate 65% among 2,900. AID 743257;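 active means mean inhibition across replicates above the hit cutoff set in the primary screen, cut at about 8.5% in these data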;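 further: 0% = DMSO wells and 100% = marimastat wells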
* hit, by the source's call; i = inactive; nt = not tested or not shown. This is a sample that favours compounds with a hit; in the whole collection about 2.5% have one here.

SMILES | KLK7 zymogen act | NR2E3 ag-1 | NR2E3 ag-2 | ADAM17 inh | ADAM10 inh | JMJD2C inh | ADAM10 confirm | ADAM17 ctr | ADAM10 ctr | ADAM17 confirm
O=C(NC1CC1)c1cccc(NC(=O)c2cc(S(=O)(=O)N3CCOCC3)ccc2Cl)c1 | -0.3 | 15.7 | nt | -4.4 | -4.4 | nt | nt | nt | nt | nt
Cn1cc(C2(C)CCOc3ccccc32)c2ccccc21 (stereo not drawn) | -0.7 | nt | nt | -3.8 | -17.2 | nt | nt | nt | nt | nt
COc1ccc(OC)c(NC(=O)COC(=O)Cc2ccc(-c3ccccc3)cc2)c1 | 0.3 | 19.5 | 1.7 | 14.9* | 27.7* | -5.3 | 6.7 | 1.8 | 14.4 | 12.6*
O=C(COC(=O)Cc1c[nH]c2ccccc12)Nc1cccc(Br)c1 | 0.7 | 1.2 | nt | 11.2* | 26.4* | nt | 3.9 | 0.5 | 7.0 | 8.9*
COc1cc(C2/C(=C(\O)c3ccc4c(c3)OCCO4)C(=O)C(=O)N2c2nnc(C)s2)cc(OC)c1OC (stereo not drawn) | 1.4 | -4.6 | 2.6 | -0.4 | -60.5 | 22.2 | nt | nt | nt | nt
Cc1cc(/C=C2\SC(=S)NC2=O)cc(C)c1O | 0.1 | -60.0 | -0.9 | 1.6 | 9.6 | -6.2 | nt | nt | nt | nt
COc1ccc(N(CC(=O)NCCSC2CCCCC2)S(=O)(=O)c2ccccc2)c(OC)c1 | 0.6 | 9.9 | -2.4 | 9.4* | 20.7* | -4.1 | 1.1 | 0.9 | 15.7 | 7.0
Cc1ccc(/C=N/N=C/c2ccc(C)s2)s1 | -1.2 | -146.0 | -1.9 | 0.1 | 13.4 | 1.8 | nt | nt | nt | nt
COc1ccccc1C(CCNS(=O)(=O)c1ccc(C)cc1)c1ccco1 (stereo not drawn) | -0.6 | 24.3 | -2.3 | 9.3* | 21.4* | 5.1 | 5.0 | 1.9 | 27.2* | 17.6*
COc1ccc(-c2noc(CCC(=O)Nc3cccnc3)n2)cc1 | 0.9 | -4.7 | 0.4 | -5.1 | 0.0 | -4.6 | nt | nt | nt | nt
COc1cc([N+](=O)[O-])ccc1NC(=O)CCCOc1cccc(C)c1C | 0.3 | 7.4 | 3.8 | 11.8* | 21.7* | 2.5 | 3.4 | 1.3 | 17.2 | 10.5*
Nc1cccc(Nc2nc(OC(C(F)(F)F)C(F)(F)F)nc(OC(C(F)(F)F)C(F)(F)F)n2)c1 | 0.1 | -23.8 | -1.2 | 26.6* | 57.8* | 2.1 | -0.5 | -0.1 | 60.1* | 29.8*
CCN(c1ccccc1)S(=O)(=O)c1cc(C(=O)Nc2ccc(Br)cc2)ccc1F | 0.1 | 5.5 | 0.3 | 12.1* | 24.1* | -6.9 | 7.7 | 3.0 | 25.7* | 12.9*
COc1ccc(C(=O)Nc2ccc(OCC(F)(F)C(F)F)c(C(F)(F)F)c2)cc1OC | -0.1 | 19.5 | 1.1 | 9.0* | 25.8* | 9.4 | 2.8 | 0.5 | 51.6* | 20.5*
Cc1nonc1C1CCCN1Cc1cn[nH]c1-c1ccc(-c2ccccc2)cc1 (stereo not drawn) | 0.4 | -30.9 | 3.7 | 16.8* | 33.2* | 2.1 | 7.6 | 2.6 | 29.8* | 18.9*
C[C@H](NC(=O)c1nc[nH]c1C(=O)N[C@@H](CCCCNC(=O)OC(C)(C)C)C(=O)OC(C)(C)C)C(=O)OCc1ccccc1 | -0.2 | 13.1 | -1.6 | 15.1* | 29.3* | 3.1 | 5.8 | 1.2 | 41.8* | 23.1*
N#Cc1ccc(/C=C2\CC3(OC(=O)C4CCCC4)CCCN2C3)cc1 (stereo not drawn) | -0.7 | nt | nt | -1.6 | -8.2 | nt | nt | nt | nt | nt
CC(C)(C)OC(=O)C(Cc1ccc(OC(C)(C)C)cc1)NC(=O)CNC(=O)OCc1ccccc1 (stereo not drawn) | 0.2 | -24.0 | -1.3 | 13.4* | 24.6* | 12.0 | -0.5 | 0.3 | 15.3 | 8.1
COc1cccc(C(=O)NCC(=O)N2CCC3(CC2)NCCc2[nH]cnc23)c1OC | -0.2 | -20.1 | 5.2 | -3.4 | -11.6 | 0.4 | nt | nt | nt | nt
Cc1ccc(C)c(NS(=O)(=O)c2cc3c4c(c2)CC(=O)N4CCC3)c1 | -0.1 | 15.3 | 2.1 | 1.0 | 3.2 | -5.4 | nt | nt | nt | nt
CC(C)(C)OC(=O)[C@H](Cc1ccccc1)NC(=O)c1nc[nH]c1C(=O)NCC(=O)OCc1ccccc1 | -0.3 | -19.5 | 2.7 | 10.7* | 30.0* | 1.5 | 8.2 | 2.6 | 43.5* | 20.4*
CCOC(=O)[C@]12CCC=C1N(Cc1ccc3c(c1)OCO3)C(=O)[C@H](CC(=O)NCc1ccccc1)C2 | -0.2 | 23.5 | nt | 4.7 | 6.2 | nt | nt | nt | nt | nt
Cc1ccc(C)c(NC(=O)C(=O)NCCc2c[nH]c3ccccc23)c1 | 0.6 | -5.8 | 10.1 | -4.8 | -4.2 | -8.2 | nt | nt | nt | nt
CCOc1ccccc1NC1=CC(=O)CC(c2ccccc2)C1 (stereo not drawn) | -2.2 | -19.8 | 1.5 | 10.2* | 21.7* | -4.8 | 0.7 | 0.0 | -4.3 | -1.1
CC[C@@]12C(=O)N(c3cccc(Br)c3)C(=O)N1[C@H](c1ccc(F)cc1)[C@@H]1C(=O)N(C3CCCCC3)C(=O)[C@@H]12 | 0.2 | -7.2 | 2.2 | 10.7* | 25.6* | 3.1 | 7.1 | 2.1 | 19.9* | 14.2*
SMILES | KLK7 zymogen act | NR2E3 ag-1 | NR2E3 ag-2 | ADAM17 inh | ADAM10 inh | JMJD2C inh | ADAM10 confirm | ADAM17 ctr | ADAM10 ctr | ADAM17 confirm
COc1ccc(-c2c(C)oc3c(CN4CCCCC4C)c(O)ccc3c2=O)cc1OC (stereo not drawn) | 5.0 | -6.6 | 3.6 | -236.1 | i | -6.5 | nt | nt | nt | nt
CCOC(=O)C1=CN(Cc2cccc(F)c2)S(=O)(=O)NC1CCc1ccccc1 (stereo not drawn) | 0.5 | -5.4 | nt | 11.9* | 21.1* | nt | 8.7 | 2.9 | 50.7* | 19.7*
Cc1ccc(NC(=O)c2ccccc2)cc1C | 0.5 | -18.4 | 3.0 | -4.5 | -5.6 | -1.7 | nt | nt | nt | nt
CC[C@H](C)[C@@H](CO)NC(=O)[C@H]1O[C@@H](n2ccc(N)nc2=O)[C@H](O)[C@@H]1O | -0.8 | 9.8 | nt | 0.0 | -9.6 | nt | nt | nt | nt | nt
COC(=O)[C@]12C[C@H](CC(=O)NCc3cccs3)C(=O)N(CCC3=CCCCC3)C1=C[C@H](C(C)(C)C)O[C@@H]2C | -0.1 | nt | nt | 0.9 | 2.3 | nt | nt | nt | nt | nt
COc1cc(NC(=O)c2ccccc2-n2cnnn2)cc(OC)c1 | -0.1 | -2.5 | -1.8 | -3.1 | -8.5 | 2.8 | nt | nt | nt | nt
Cc1cc2oc(=O)cc(CN3CCOCC3)c2cc1C | -0.3 | -19.3 | 1.6 | -4.6 | -1.7 | 0.1 | nt | nt | nt | nt
Cc1ccc(C)c(N(CC(=O)Nc2cc(Cl)ccc2Oc2ccccc2)S(C)(=O)=O)c1 | -0.9 | 4.4 | 0.3 | 10.4* | 29.0* | -11.0 | 5.5 | 2.8 | 23.7* | 13.3*
